As usually defined, the Ki is the equilibrium dissociation constant of an inhibitor or competing ligand from its target.

The values below come from ChEMBL document CHEMBL2176920, “Structure-based selectivity optimization of piperidine-pteridine derivatives as potent Leishmania pteridine reductase inhibitors” (J Med Chem, 2012).

≈ marks a conversion by molar mass, not a printed value. Calls of active or inactive are those of the source. The rule behind the calls is not given here.

The subject of one data set is Leishmania major. As to the kind of experiment: Antiparasitic activity against Leishmania major promastigotes assessed as parasite growth at 50 ug/mL. It counts as functional. In outline: (§1)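 Promastigotes grown from 10^5 parasites/mL and harvested in exponential phase at 2 × 10^7/mL. For the assay they were plated at 10^6 cells/mL in 96-well format, so cells were leaving exponential phase for stationary phase. Compound was given at 50 μg/mL alone or together with pyrimethamine at 30 μg/mL. Percent growth inhibition was compared between the single agent and the combination.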

The subject of data set [1] is Leishmania mexicana. The data set can be described thus: Inhibition of pteridine reductase in Leishmania mexicana promastigote assessed as increase in pyrimethamine-induced growth inhibition by measuring parasite growth at 50 ug/mL. Details: scale not given: the % may be the effect or the level left. The essentials:
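Promastigotes plated at 10^6 cells/mL, leaving exponential and entering stationary phase. Exposed to compound at 50 μg/mL alone or together with pyrimethamine at 30 μg/mL. Percent growth inhibition with compound alone compared with that of each compound plus PYR.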

Data set [2] has as its system Leishmania mexicana. As to the kind of experiment: Inhibition of pteridine reductase in Leishmania mexicana promastigote assessed as increase in pyrimethamine cytotoxicity by Chou-Talalay method.
The next data set concerns MRC5. As to the kind of experiment: Toxicity against human MRC5 cells assessed as growth inhibition at 50 ug/mL. It counts as cell-based. The essentials: (§2)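 MRC-5 human fibroblasts were grown at 37 °C, 5% CO2, in DMEM with 10% heat-inactivated FBS and extra glutamine. Cells were seeded so that control wells were confluent after 72 h of incubation with compound. Alamar Blue optical density was the read-out. Values are mean ± SD of three independent experiments.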

Data set [3] concerns the target T1, Dihydrofolate reductase (Homo sapiens) (UniProt P00374).
T1 sequence (whole entry): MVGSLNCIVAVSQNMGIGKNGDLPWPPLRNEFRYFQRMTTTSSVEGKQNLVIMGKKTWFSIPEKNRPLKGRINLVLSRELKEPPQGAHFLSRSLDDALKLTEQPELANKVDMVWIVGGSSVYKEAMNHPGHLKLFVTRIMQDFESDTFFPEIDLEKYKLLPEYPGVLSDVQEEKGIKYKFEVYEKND
As to the kind of experiment: Inhibition of human DHFR at 30 uM by spectrophotometric analysis. In outline:
(§3)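 Purified human enzymes screened in continuous spectrophotometric assays. DMSO was kept below the level affecting activity: under 5% for hDHFR and under 8% for hTS.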

In data set [4] the target is T2, Thymidylate synthase (Homo sapiens, UniProt P04818). As to the kind of experiment: Inhibition of human TS at 50 uM by spectrophotometric analysis. The essentials: as §3
Target sequence in this assay (P04818 2-313 limits assumed): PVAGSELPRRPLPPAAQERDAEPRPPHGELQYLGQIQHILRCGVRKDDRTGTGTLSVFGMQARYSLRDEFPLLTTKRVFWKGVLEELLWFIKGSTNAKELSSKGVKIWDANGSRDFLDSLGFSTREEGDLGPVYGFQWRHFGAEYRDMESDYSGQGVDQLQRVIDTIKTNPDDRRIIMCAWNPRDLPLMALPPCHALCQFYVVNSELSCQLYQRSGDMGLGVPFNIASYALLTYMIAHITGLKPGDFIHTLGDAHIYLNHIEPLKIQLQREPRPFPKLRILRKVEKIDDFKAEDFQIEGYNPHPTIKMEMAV
Data set [5] concerns Leishmania mexicana. As to the kind of experiment: Antiparasitic activity against Leishmania mexicana promastigotes assessed as parasite growth at 50 ug/mL. It counts as functional. The essentials:
as §1

The target of data set [6] is T3, Pteridine reductase 1 (Leishmania major) (UniProt Q01782).
T3 sequence (whole entry): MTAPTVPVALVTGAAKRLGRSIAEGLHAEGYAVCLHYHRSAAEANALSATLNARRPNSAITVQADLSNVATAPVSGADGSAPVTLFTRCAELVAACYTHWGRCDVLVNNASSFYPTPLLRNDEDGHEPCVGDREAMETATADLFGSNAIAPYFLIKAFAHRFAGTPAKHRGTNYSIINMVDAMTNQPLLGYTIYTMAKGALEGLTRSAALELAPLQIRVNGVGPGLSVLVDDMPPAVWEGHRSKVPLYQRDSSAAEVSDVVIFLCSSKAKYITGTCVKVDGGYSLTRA

For data set [7], the system named is Leishmania mexicana. The data set can be described thus: Inhibition of pteridine reductase in Leishmania mexicana promastigote assessed as reduction in cell survival upon H2O2 exposure at ED50 after 48 hrs at 28 degC relative to control. In outline: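 L. mexicana promastigotes plated at 10^5 cells/mL and pretreated with compound for 48 h at 28 °C. Then diluted to 2 × 10^4 cells/mL and exposed to increasing H2O2 concentrations for 45 min. Surviving motile parasites counted on a Neubauer grid. Compound-treated, non-H2O2 sample taken as 100%; compared against untreated H2O2-exposed series.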

Data set [8] can be described thus: Toxicity against human MRC5 cells assessed as growth inhibition. It counts as cell-based. The note with it: read-out: ED50 (the source's name). In outline:
as §2

Data set [9] addresses T2, Thymidylate synthase. The data set can be described thus: Inhibition of human TS at 15 uM by spectrophotometric analysis. The essentials: as §3
Target sequence in this assay (P04818 2-313 limits assumed): as the sequence (P04818 2-313 limits assumed) above
Data set [10] can be described thus: Toxicity against human MRC5 cells assessed as growth inhibition at 100 ug/mL. The data set is classed as cell-based. The note with it: read-out: GI. The essentials:
as §2

Data set [11] addresses T2, Thymidylate synthase. The data set can be described thus: Inhibition of human TS at 30 uM by spectrophotometric analysis. The essentials:
as §3
Target sequence in this assay (P04818 2-313 limits assumed): as the sequence (P04818 2-313 limits assumed) above

Another data set deals with T4, Dihydrofolate reductase (Homo sapiens, UniProt P00374).
T4 sequence (P00374 whole entry): T1 sequence (whole entry)
As to the kind of experiment: Inhibition of human DHFR by spectrophotometric analysis.

The target of data set [12] is T2, Thymidylate synthase. As to the kind of experiment: Inhibition of human TS by spectrophotometric analysis.
Target sequence in this assay (P04818 whole entry): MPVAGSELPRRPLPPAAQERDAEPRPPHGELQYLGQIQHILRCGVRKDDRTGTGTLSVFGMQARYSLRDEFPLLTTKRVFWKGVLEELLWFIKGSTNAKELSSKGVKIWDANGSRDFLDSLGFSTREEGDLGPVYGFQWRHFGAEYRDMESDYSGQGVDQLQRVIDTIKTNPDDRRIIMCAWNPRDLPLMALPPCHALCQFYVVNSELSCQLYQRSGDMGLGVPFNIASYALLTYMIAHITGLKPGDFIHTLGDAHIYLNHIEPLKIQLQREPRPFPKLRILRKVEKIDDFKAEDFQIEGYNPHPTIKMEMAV

In the case of `COC(=O)C1CCN(C(=O)c2ccc(NCc3cnc4nc(N)nc(N)c4n3)cn2)CC1`, the Activity in the data set with Leishmania major is 103.4%; in the data set on Leishmania mexicana [1], 17.6%; with MRC5, “Non-toxic”; in the data set on Leishmania mexicana [5] it was 95.6%. Further, the fractional inhibitory concentration index (FICI) in the data set with Leishmania mexicana [2] was 1.51. In addition, the inhibition entry (in data set [3]; at Thymidylate synthase [4]) was “inactive” throughout. For the same molecule, the FICI in data set [6] came out at 0.8. Further, in the data set with Leishmania mexicana [7], the inhibition entry was “Active”.

As for `CCc1nc(N)nc(N)c1-c1ccc(Cl)cc1` [PYRIMETHAMINE], the figures for the Activity with Leishmania major and with Leishmania mexicana [5] were 68% and 102.5%, respectively. Besides, the GI50 in data set [8] worked out at 16.2 µg/mL (≈ 65.1 µM).

Regarding `NC(=O)C1CCN(C(=O)c2ccc(NCc3cnc4nc(N)nc(N)c4n3)cc2)CC1`, the Activity in the data set on Leishmania major worked out at 121.2%; in the data set on Leishmania mexicana [1], 15.7%; in the data set with Leishmania mexicana [5] it was 88.5%. Also, on Thymidylate synthase [9], the inhibition entry was “inactive”. Also, the GI50 in data set [8] worked out at 51 µg/mL (≈ 121 µM).

`CCOC(=O)CN(Cc1cnc2nc(N)nc(N)c2n1)c1ccc(C(=O)N2CCC(C(=O)OC)CC2)cc1`: the Activity with Leishmania major is 100.8%; in the data set with Leishmania mexicana [1], 21.9%; in the data set on Leishmania mexicana [5], 102.3%. The inhibition entry (in data set [3]; at Thymidylate synthase [11]) was “inactive” in each case. Besides, the inhibition at 100 ug/mL in data set [10] worked out at 28%.

`COC(=O)C1CCN(C(=O)c2ccc(N(C)Cc3cnc4nc(N)nc(N)c4n3)cc2)CC1`: the inhibition result on Thymidylate synthase [9] is “inactive”.

Turning to `CCc1ccc(NCc2cnc3nc(N)nc(N)c3n2)cc1C(=O)N1CCC(C(=O)OC)CC1`, the Ki at Dihydrofolate reductase was determined as 4.68 µM. On Thymidylate synthase [11], the inhibition entry is “inactive”.

For `CCc1cc(C(=O)N2CCC(C(=O)OC)CC2)ccc1NCc1cnc2nc(N)nc(N)c2n1`, the Activity in the data set on Leishmania major came to 104.2%; in the data set with Leishmania mexicana [1] it was 19.6%; with Leishmania mexicana [5] it was 90.6%. In addition, the inhibition entry (in [3]; on Thymidylate synthase [11]) was “inactive” each time. Moreover, in data set [8], the GI50 was 21.8 µg/mL (≈ 46.9 µM).

Consider `Nc1nc(N)c2nc(CNc3ccc(C(=O)N4CCC(C(=O)O)CC4)cc3)cnc2n1`, for which the inhibition entry at Thymidylate synthase [9] is “inactive”.

`COC(=O)C1CCN(C(=O)c2ccc(N(CCO)Cc3cnc4nc(N)nc(N)c4n3)cc2)CC1`: the Activity in the data set with Leishmania major was 122.2%; in the data set with Leishmania mexicana [1] it was 12.9%; in the data set on MRC5 it was “Non-toxic”; with Leishmania mexicana [5] it was 100.1%. Also, the Ki at Thymidylate synthase [12] (read-out: Ki) is 64 µM.

For `COC(=O)C1CCN(C(=O)c2ccc(NCc3cnc4nc(N)nc(N)c4n3)cc2)CC1`, the figures for the Activity with Leishmania major, with Leishmania mexicana [1] and with Leishmania mexicana [5] were 99.6%, 24.4% and 111.6%, respectively. The fractional inhibitory concentration index (FICI) in the data set with Leishmania mexicana [2] was found to be 2.05. Also, the Ki is 10 µM at Dihydrofolate reductase and “Not Active” on Thymidylate synthase [12]. Besides, the FICI in data set [6] was 0.75. Moreover, in data set [8], the GI50 is 23.4 µg/mL (≈ 53.6 µM). Further, in the data set on Leishmania mexicana [7], the inhibition entry was “Active”.
